# Bioassay records from PubChem.
# In the library only some 1.2% were active in any assay of this set; here they are far more common.
# Rin1 Abl inh = inhibitors of Rin1-Abl protein binding, primary screen, biochemical, TR-FRET; Tyrosine-protein kinase ABL1 (Homo sapiens) + Ras and Rab interactor 1 (Homo sapiens), …; inhibition, % at 7.35 µM; 360,000 tested, 0.4% active; in the data active = inhibition above about 5%, passing the limit was not always enough
# ASAP1 GAP inh = inhibitors of human ASAP1 ArfGAP activity, primary screen, biochemical, fluorescence polarization; Arf-GAP with SH3 domain, ANK repeat and PH domain-containing protein 1 (Homo sapiens), …; ASAP1-stimulated ARF1 GTP hydrolysis, GDP FP detection; inhibition, % at 16.5 µM; 360,000 tested, 0.19% active; AID 624377, 2012; in the data active = inhibition above about 25%;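 also: 0% = vehicle with enzyme and substrate and 100% = no enzyme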
# ARFGAP1 inh = inhibitors of rat ARFGAP1 GAP activity, primary screen, biochemical, fluorescence polarization, GDP tracer; Arfgap1-stimulated ARF1 GTP hydrolysis, GDP FP detection; inhibition, % at 16.5 µM; AID 651572, 2012; ADP-ribosylation factor GTPase-activating protein 1 (Rattus norvegicus), Q62848; 360,000 tested, 0.26% active;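 active = inhibition above a per-plate limit, mean inhibition of low control wells plus 3 SD, cut at about 25% in these data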;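 also: 0% = DMSO wells with enzyme and 100% = wells lacking Arfgap1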
#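 Material: rat Arfgap1 GAP domain (His6, aa 1-136), purified enzyme. Also added: human ARF1(Δ1-17)-GTP substrate. Compound dosing: 16.5 µM single point, 1.26% DMSO. Timing: enzyme reaction 120 min at 25 °C after 20 min preincubation. Signal: GDP detection by fluorescence polarization. Read-out basis: percent inhibition of GAP-stimulated GDP formation, scaled between DMSO and no-Arfgap1 medians.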
# GalR3 antagonist = GalR3 antagonists in HEK293 cells, primary screen, cell-based, fluorescence readout. AID 651719, 2012. inhibition, % at 3 µM. HEK293 GalR3-CNG cAMP membrane potential fluorescence; galR3 body fused to GalR1 C-terminus. Galanin receptor type 3 (Homo sapiens), O60755. 360,000 tested, 0.44% active;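 active = inhibition above the screen-wide average plus 3 SD, cut at about 13% in these data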;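 also: forskolin and galanin both at EC90 stimulate the cells; cAMP rise reported by CNG channel membrane potential dye signal; 0% = forskolin plus galanin with DMSO and 100% = forskolin alone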
# GalR3 antag conf = GalR3 antagonist hit confirmation, cell-based, fluorescence, triplicate; AID 652245, 2013; inhibition, % at 3 µM; 1,600 tested, 59% active; shares compounds with GalR3 antagonist; HEK293 GalR3 CNG cAMP biosensor, membrane potential fluorescence; galR3 fused to GalR1 carboxy tail; challenged with forskolin and galanin at EC90;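 active = inhibition above the primary screen's cutoff, the mean inhibition of all screened compounds plus 3 SD, cut at about 13% in these data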;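 also: 0% = forskolin plus galanin and 100% = forskolin alone with DMSO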
# CNG parental = nonspecific cAMP agonists in parental HEK-CNG cells, counter-screen for GalR3 antagonist project, cell-based, fluorescence, high throughput; shares compounds with GalR3 antagonist; HEK293-CNG parental cells, cAMP membrane potential fluorescence; normalised: DMSO wells 0%, forskolin wells 100%; activation, % at 3 µM; 1,600 tested, 10% active; AID 652268, 2013; in the data active = activation above about 1.3%
# An asterisk follows results filed as active; . = no result given.
SMILES,Rin1 Abl inh,ASAP1 GAP inh,ARFGAP1 inh,GalR3 antagonist,GalR3 antag conf,CNG parental
CCOCCCNC(=O)C1CCC(CNS(=O)(=O)c2ccc(OC)cc2)CC1 (stereo not given),-3,2,8,14*,42*,1.9*
CCOc1ccc(S(=O)(=O)NCc2ccncc2)cc1,-5,-8,-4,91*,108*,0
O=C(C(=O)N1CCN(S(=O)(=O)c2ccccc2)CC1)c1cccc(C(F)(F)F)c1,.,-10,8,-2,.,.
CC(=O)OC[C@H]1O[C@H](C#Cc2ccc(C(C)(C)C)cc2)C=C[C@H]1OC(=O)Nc1ccccc1,.,-10,3,-4,.,.
COc1ccc(COC(=O)C2=C(C)NC(=O)NC2c2cc(Br)c(O)c(OC)c2)cc1 (stereo not given),3,2,12,29*,35*,0
CN(C(=O)[C@@H](Cc1ccccc1)NC(=O)[C@H]1O[C@@H](n2ccc(=O)[nH]c2=O)[C@H](O)[C@@H]1O)C1CCCCC1,.,0,-11,-8,.,.
CC(C)SCCCCOc1ccc2ccccc2c1,0,6,7,-4,.,.
Oc1ccc2c(c1)OCC1(O)Cc3cc(O)c(O)cc3C21 (stereo not given),5,3,6,-6,.,.
Cc1cc(S(=O)(=O)NCc2ccncc2)c(C)cc1Br,-1,13,0,104*,111*,0
NCCCC(C(=O)O)N(C(=O)OCc1ccccc1)C(=O)OCc1ccccc1 (stereo not given),.,-11,-1,-6,.,.
CNC(=O)c1ccccc1C1(O)c2ccccc2CCc2ccccc21,.,12,-1,-8,.,.
Cc1c(C(=O)NCc2ccc(C(C)C)cc2)sc(=O)n1Cc1ccc(S(=O)(=O)N(C)C)cc1,-4,11,4,37*,28*,0
CC(=O)c1cn(CCOc2cc(C)ccc2C)c2ccccc12,2,12,-2,84*,84*,1
CCC(C)c1ccc(NC(=O)COC(=O)c2nc3nccc(C)n3n2)cc1 (stereo not given),1,-1,5,15*,14*,0
COc1ccc(OC)c(CCNC(=O)Cn2nc(C)c3c(C)n(-c4ccc(C)cc4)nc3c2=O)c1,4,1,8,33*,98*,0
c1ccc(Nc2nnc(-c3ccc4c(c3)OCO4)o2)cc1,.,6,-3,-7,.,.
O=C(N/N=C/c1ccccc1)c1cc(-c2ccc3c(c2)OCO3)n[nH]1,0,-1,6,-3,.,.
Nc1ccc(F)c(CN2CCN(c3ncc(Cc4ccccc4)cn3)CC2)c1,.,10,-5,-6,.,.
CC(Sc1nc(N)c2c3c(sc2n1)CSC(C)(C)C3)C(=O)Nc1ccccc1 (stereo not given),-8,5,5,54*,45*,0
COC(=O)[C@]12C[C@H](CC(=O)NCc3cccc(C(F)(F)F)c3)C(=O)N(Cc3ccccc3)C1=C[C@H](C1CCCC1)O[C@@H]2C,.,3,5,-4,.,.
O=C(Nc1ccc(Cl)c(S(=O)(=O)N2CCOCC2)c1)c1ccncc1,-2,4,4,43*,7,0
COc1cc2c3c(c1)C(C)CC(C)(C)N3C(=O)C2=O (stereo not given),-14,2,-5,22*,23*,1
CC(C)C[C@H]1COc2cc(N3CCOCC3)ccc2S(=O)(=O)N1,.,-15,13,-7,.,.
CCOC(=O)COc1ccc(S(=O)(=O)NCc2ccncc2)cc1,3,5,8,110*,111*,0
N#Cc1c(N)nc(SCc2ccncc2)c(C#N)c1-c1cccs1,-1,-1,-4,75*,91*,1
SMILES,Rin1 Abl inh,ASAP1 GAP inh,ARFGAP1 inh,GalR3 antagonist,GalR3 antag conf,CNG parental
CC(C)CNc1cccc2c1S(=O)(=O)N[C@@H](C)CO2,.,2,12,-6,.,.
Cc1cc(Br)c(OCc2ccc(C(=O)N/N=C3\CC4CC=CC34)cc2)c(Br)c1 (stereo not given),-2,14,6,27*,46*,0
COc1ccccc1-c1cc(C(F)(F)F)nc(S(=O)(=O)CCCC(=O)Nc2cccnc2Cl)n1,0,-4,1,22*,22*,0
CCOc1ccc(-c2c[n+]3c(n2-c2ccccc2)CCCCC3)cc1,0,5,6,56*,71*,0
OC[C@@H]1CN(Cc2ccncc2)C[C@H](n2cnc3c(NC4CC4)ncnc32)O1,7,-5,20,-3,.,.
Cc1ccc(NC(=O)CSc2ncn[nH]2)cc1S(=O)(=O)N1CCOCC1,-1,1,6,18*,8,0
CCOC(=O)C1=CCN(S(=O)(=O)c2ccc(Cl)cc2)C1c1cccc(Br)c1 (stereo not given),.,1,-4,-4,.,.
Cc1nc2ccccc2n1Cc1ccc(Br)cc1,2,-2,8,83*,108*,0
CC(=O)Oc1ccc2c(c1)OC(c1ccccc1)CC21CC(C)(C)NC(=S)N1 (stereo not given),3,-4,-5,.,2,0
CCc1nnc(NC(=O)c2nc3nc(C)cc(C)n3n2)s1,0,-3,2,13*,0,0
O=C(NCC(=O)N1CCN(c2ccccc2)CC1)c1ccc(Cl)cc1,2,10,3,14*,1,0
CCCCS(=O)(=O)N1CCCc2nc(-c3ccc(F)cc3)ccc21,.,0,-3,-7,.,.
CCOc1ccc(Br)cc1/C(C)=N\NC1=NCCN1,-1,1,3,65*,80*,4.9*
COc1ccc(-c2nnn(CC(=O)N(CC(=O)NC3CCCC3)Cc3ccco3)n2)cc1OC,4,3,12,21*,14*,0
CCCCN(C)C(=O)c1cc2cc([N+](=O)[O-])cc(OC)c2oc1=O,3,-4,5,22*,2,0
COc1cccc(-c2cnc3c(NC=O)cc(-c4ccc(OC)cc4OC)cn23)c1,-5,0,-5,4,.,.
FC(F)(F)c1ccccc1CN1CCCc2nc(-c3ccc(Br)cc3)ccc21,.,2,4,-4,.,.
